Measured values from ChEMBL document CHEMBL1799947, “Synthesis, transport and antiviral activity of Ala-Ser and Val-Ser prodrugs of cidofovir” (Bioorg Med Chem Lett, 2011).
Calls of active or inactive are those of the source. The rule behind the calls is not given here.

Tests used:
Plasma [1] = experiment: Drug uptake in fasted Albino Sprague-Dawley rat plasma at 10 mg/kg administered into gastrointestinal tract measured up to 4 hrs; assay type: ADME, organism-based; parameters: dose 10 mg/kg; details: in vivo, other
In short: (§1)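 Rats received 3 mg of drug (about 10 mg/kg) by direct injection into the gastrointestinal tract. Plasma was sampled over a 4 h time course. Read-out was dose-corrected total cidofovir species in plasma.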

Plasma [2] = experiment: Prodrug conversion in CFW Swiss-Webster mouse plasma assessed as cidofovir monoethyl ester formation at 10 mg/kg administered through oral gavage; assay type: ADME, organism-based; parameters: dose 10 mg/kg, route oral; details: in vivo
Vaccinia virus [3] = experiment: Antiviral activity against Vaccinia virus Copenhagen infected in HFF cells assessed as reduction in plaque formation after 3 days; assay type: functional, organism-based; details: Orthopoxvirus vaccinia, 72 h
[4] = Antiviral activity against Cowpox virus Brighton infected in HFF cells assessed as reduction in plaque formation after 3 days; assay type: functional, cell-based, Cowpox virus (Brighton Red); details: 72 h
Human betaherpesvirus 5 = experiment: Antiviral activity against Human cytomegalovirus Towne infected in HFF cells assessed as reduction in plaque formation after 10 days; assay type: functional, organism-based; details: Human betaherpesvirus 5, Towne, 240 h
In short: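 HCMV plaque reduction assay incubated 10 days, with ganciclovir as the positive control.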

[5] = Cytotoxicity against human KB cells after 48 hrs by crystal violet staining technique; assay type: cell-based
[6] = (§2) Cytotoxicity against HFF cells; assay type: cell-based; details: human, HFF cells
Vaccinia virus [7] = experiment: Antiviral activity against Vaccinia virus Copenhagen infected in HFF cells assessed as reduction in plaque formation up to 100 uM after 3 days; assay type: functional, organism-based; details: Orthopoxvirus vaccinia
Plasma [8] = experiment: Prodrug conversion in fasted Albino Sprague-Dawley rat assessed as increase of cidofovir species level in plasma at 10 mg/kg into gastrointestinal tract relative to cidofovir or cyclic cidofovir; assay type: ADME, organism-based; parameters: dose 10 mg/kg; details: in vivo, other; in short: as §1
HFF = experiment: as §2; assay type: cell-based; details: human, hff

SMILES: CCOP(=O)(CO[C@H](CO)Cn1ccc(N)nc1=O)OC[C@H](NC(=O)[C@H](C)N)C(=O)OC (some centres undefined)
- Drug uptake (Plasma [1]): Active
- Activity (Plasma [2]): Active

SMILES: CCOP(=O)(CO[C@H](CO)Cn1ccc(N)nc1=O)OC[C@H](NC(=O)[C@@H](N)C(C)C)C(=O)OC (some centres undefined)
- Drug uptake (Plasma [1]): Not Active
- Activity (Plasma [2]): Active

SMILES: CC(C)OC(=O)[C@H](COP(=O)(O)CO[C@H](CO)Cn1ccc(N)nc1=O)NC(=O)[C@@H](N)C(C)C
- IC50 (Vaccinia virus [3]): > 100 µM
- IC50 [4]: > 100 µM
- IC50 (Human betaherpesvirus 5): 0.32 µM
- CC50 at 48 h [5]: > 100 µM

SMILES: CC(C)OC(=O)[C@H](COP1(=O)CO[C@@H](Cn2ccc(N)nc2=O)CO1)NC(=O)[C@H](N)C(C)C (some centres undefined)
- Drug uptake (Plasma [1]): Active

SMILES: COC(=O)[C@H](COP1(=O)CO[C@@H](Cn2ccc(N)nc2=O)CO1)NC(=O)[C@@H](N)C(C)C (some centres undefined)
- IC50 (Vaccinia virus [3]): 100 µM
- IC50 [4]: > 30 µM
- IC50 (Human betaherpesvirus 5): 0.3 µM
- CC50 [6]: > 100 µM
- CC50 at 48 h [5]: > 100 µM

SMILES: CCOP(=O)(O)CO[C@H](CO)Cn1ccc(N)nc1=O
- Activity (Vaccinia virus [7]): inactive

SMILES: CC(C)OC(=O)[C@H](COP(=O)(O)CO[C@H](CO)Cn1ccc(N)nc1=O)NC(=O)[C@H](N)C(C)C (mixture of isomers)
- Drug uptake (Plasma [1]): Active
- IC50 (Vaccinia virus [3]): > 100 µM
- IC50 [4]: > 100 µM
- IC50 (Human betaherpesvirus 5): 1.3 µM
- fold change (FC) (Plasma [8]): 15
- CC50 at 48 h [5]: > 100 µM

SMILES: Nc1ccn(C[C@@H](CO)OCP(=O)(O)O)c(=O)n1.O.O [CIDOFOVIR]
- Drug uptake (Plasma [1]): Active
- IC50 (Vaccinia virus [3]): 20 µM
- IC50 [4]: 30 µM
- IC50 (Human betaherpesvirus 5): 0.11 µM
- CC50 [6]: > 100 µM
- CC50 at 48 h [5]: > 100 µM

SMILES: Nc1ccn(C[C@H]2COP(=O)(O)CO2)c(=O)n1 [CYCLIC CIDOFOVIR]
- Drug uptake (Plasma [1]): Active
- IC50 (Vaccinia virus [3]): 40 µM
- IC50 [4]: 30 µM
- IC50 (Human betaherpesvirus 5): 0.25 µM
- CC50 (HFF): 100 µM
- CC50 at 48 h [5]: > 100 µM

SMILES: Nc1ncnc2c1ncn2[C@@H]1O[C@H](CO)[C@@H](O)[C@@H]1O [VIDARABINE]
- IC50 (Vaccinia virus [3]): 2 µM
